Data reported in ChEMBL document CHEMBL1649384, “Synthesis and antiproliferative activity of novel symmetrical alkylthio- and alkylseleno-imidocarbamates” (Eur J Med Chem, 2011).

Key:
[1] = test system: MCF7; assay: Cytotoxicity against human MCF7 cells after 72 hrs by MTT assay; format: functional; settings: MCF7, 72 h
Summary of the method: (§1)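 Cells seeded per well: Hep-G2 1×10⁴, HT-29 4×10³, K-562 4×10³, MCF-7 1.2×10⁴, MCF-10A 7×10³, PC-3 2×10³. MCF-10A were grown in supplemented MEBM at 37 °C, 5% CO₂. Five concentrations were tested between 0.01 and 100, with 72 h exposure. Formazan was read by A590. GI₅₀ was taken relative to untreated controls, from at least three independent experiments.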

[2] = test system: HT-29; assay: Cytotoxicity against human HT-29 cells after 72 hrs by MTT assay; format: functional; settings: HT-29, 72 h; for CC50: read-out: LC50 (the source's name); summary of the method: as §1
[3] = test system: K562; assay: Cytotoxicity against human K562 cells after 72 hrs by MTT assay; format: functional; settings: K562, 72 h; for CC50: read-out: LC50 (the source's name); summary of the method: as §1
[4] = test system: HepG2; assay: Cytotoxicity against human HepG2 cells after 72 hrs by MTT assay; format: functional; settings: HepG2, 72 h; for CC50: read-out: LC50 (the source's name); summary of the method: as §1
[5] = test system: PC-3; assay: Cytotoxicity against human PC3 cells after 72 hrs by MTT assay; format: functional; settings: PC-3, 72 h; for CC50: read-out: LC50 (the source's name); summary of the method: as §1
[6] = Cytotoxicity against human MCF10A cells after 72 hrs by MTT assay; format: cell-based, MCF-10A; settings: for GI50 at 72 h: MCF10A cells; for LC50 / TGI: mcf-10a, 72 h; summary of the method: as §1

SMILES	GI50 [1] [µM]	LC50 [1] [µM]	TGI [1] [µM]	GI50 [2] [µM]	TGI [2] [µM]	CC50 [2] [µM]	GI50 [3] [µM]	TGI [3] [µM]	CC50 [3] [µM]	GI50 [4] [µM]	TGI [4] [µM]	CC50 [4] [µM]	GI50 [5] [µM]	TGI [5] [µM]	CC50 [5] [µM]	GI50 at 72 h [6] [µM]	LC50 [6] [µM]	TGI [6] [µM]
CS/C(=N\C(=O)c1cccs1)NC(=O)c1cccs1	44.5	> 100	89	77.9	> 100	> 100	72.6	> 100	> 100	> 100	> 100	> 100	39	98.2	> 100	19.7	90.5	55.1
C[Se]/C(=N\C(=O)c1ccc2c(c1)OCO2)NC(=O)c1ccc2c(c1)OCO2	0.99	> 100	52.8	0.53	> 100	> 100	9.23	46.3	85.2	5.84	23.6	73.1	4.24	36.8	> 100	5.58	> 100	45.97
O=C(/N=C(/NC(=O)c1cnc2ccccc2c1)[Se]Cc1ccccc1)c1cnc2ccccc2c1	23.6	> 100	> 100	26.1	> 100	> 100	29.3	72.6	> 100	8.54	48.9	90.3	34.8	> 100	> 100	23.6	> 100	> 100
CS/C(=N\C(=O)c1ccno1)NC(=O)c1ccno1	77.8	> 100	> 100	> 100	> 100	> 100	> 100	> 100	> 100	> 100	> 100	> 100	99.2	> 100	> 100	16.9	> 100	> 100
CS/C(=N\C(=O)c1cc2ccccc2s1)NC(=O)c1cc2ccccc2s1	9.51	78.5	43.4	16.8	88.2	88.2	34.7	66.6	98.6	15.8	53	75.8	8.58	39.4	72.5	0.02	54.56	5.6
CS/C(=N\C(=O)c1c2ccccc2nc2ccccc12)NC(=O)c1c2ccccc2nc2ccccc12	27.7	> 100	> 100	69.2	> 100	> 100	45	76	> 100	90.2	> 100	> 100	51.1	87.3	> 100	1	> 100	> 100
CS/C(=N\C(=O)c1ccc2c(c1)OCO2)NC(=O)c1ccc2c(c1)OCO2	24.6	94.8	59.7	46.4	> 100	> 100	68	> 100	> 100	61.4	> 100	> 100	28.7	54.5	80.4	1.01	9.05	5.03
CS/C(=N\C(=O)c1sccc1Cl)NC(=O)c1sccc1Cl	10.3	> 100	57.1	35.6	> 100	> 100	37	78.9	> 100	65.2	> 100	> 100	24.7	57.4	90.1	0.09	64.11	23.72
C[Se]/C(=N\C(=O)c1c2ccccc2nc2ccccc12)NC(=O)c1c2ccccc2nc2ccccc12	73.9	> 100	> 100	7.63	> 100	> 100	27.2	61	94.8	22.3	52.4	82.5	41.3	80.1	> 100	18.2	88.31	53.28
O=C(/N=C(/NC(=O)c1ccc2c(c1)OCO2)[Se]Cc1ccccc1)c1ccc2c(c1)OCO2	55.3	> 100	> 100	57.3	> 100	> 100	97.8	> 100	> 100	> 100	> 100	> 100	> 100	> 100	> 100	55.3	> 100	> 100
O=C(/N=C(/NC(=O)c1ccno1)[Se]Cc1ccccc1)c1ccno1	7.8	> 100	> 100	6.82	> 100	> 100	20	57.3	94.7	9.12	58.9	> 100	53.1	> 100	> 100	7.8	> 100	> 100
C[Se]/C(=N\C(=O)c1cc2ccccc2s1)NC(=O)c1cc2ccccc2s1	5.07	80.6	32.7	5.62	> 100	> 100	32.4	61	89.5	9.59	41	73.3	37.2	65.6	94	0.49	73.21	34.65
